# Source: ChEMBL document CHEMBL4229342, “Synthesis of novel proxyphylline derivatives with dual Anti-Candida albicans and anticancer activity” (Eur J Med Chem, 2018)
# Activity calls are given as the source filed them. The calls are words filed in the database; no cut-off is given here.
# What was measured:
# Candida albicans [1] = experiment: Antibiofilm activity in Candida albicans ATCC 90028 assessed as early apoptotic morphological changes by measuring crescent-shaped nuclei at 20 uM after 18 hrs by acridine orange/ethidium bromide staining-based confocal laser scanning fluorescence microscopic analysis; assay type: functional
# Procedure, shortened: (§1)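 Unfixed biofilm cells were dual-stained in situ with acridine orange and ethidium bromide, each at 100 µg/mL. Confocal fluorescence and DIC imaging scored green AO nuclei, crescent-shaped chromatin, reddish-orange late apoptotic/necrotic cells and EB uptake, against untreated control biofilm. […]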
# Candida albicans [2] = experiment: Induction of apoptosis in Candida albicans ATCC 90028 planktonic forms assessed as accumulation at subG1 phase at 4 to 16 ug/ml by ethidium bromide staining based gel electrophoresis and confocal laser scanning microscopy; assay type: functional, organism-based
# Candida albicans [3] = experiment: (§2) Antifungal activity against Candida albicans ATCC 90028 infected in Galleria mellonella larvae infected with 20 uM compound pre-treated cell suspensions assessed as reduction in fungal cell nodules in dark for 144 hrs at 30 degC and measured every 24 hrs by hematoxylin and eosin staining-based light microscopic analysis; assay type: functional, organism-based
# Candida albicans [4] = experiment: Fungicidal activity against Candida albicans ATCC 90028 assessed as reduction in cell viability in RPMI medium in presence of sorbitol; assay type: functional
# Candida albicans [5] = experiment: Antibiofilm activity in Candida albicans ATCC 90028 assessed as beta-glucan uniform distribution at 20 uM after 18 hrs by Congo red staining-based confocal laser scanning microscopic analysis; assay type: functional, organism-based
# Procedure, shortened: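 Mature C. albicans biofilm cells were stained with 2% Congo Red to detect β-glucan exposure. They were imaged by confocal laser scanning microscopy as fluorescence and fluorescence/DIC overlays. Treated biofilms were compared with untreated control biofilm.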
# Candida albicans [6] = experiment: Induction of exochitinase release in Candida albicans ATCC 90028 assessed as p-nitrophenyl release from chitobioside substrate C at 20 uM by chitinolytic activity assay; assay type: functional, organism-based
# Candida albicans [7] = experiment: Fungicidal activity against Candida albicans ATCC 90028 assessed as log reduction in cell viability at 10 uM in RPMI medium in presence of sorbitol; assay type: functional
# Candida albicans [8] = experiment: Antibiofilm activity in Candida albicans ATCC 90028 assessed as cell membrane lysis at 20 uM after 18 hrs by acridine orange/ethidium bromide staining-based confocal laser scanning fluorescence microscopic analysis; assay type: functional, organism-based; procedure, shortened: as §1
# Candida albicans [9] = experiment: Induction of apoptosis in Candida albicans ATCC 90028 protoplast assessed as early apoptotic cells at 20 uM after 48 hrs Annexin V-FITC/propidium iodide staining based flow cytometric analysis (reference value: 3.00 +/- 1.65%); assay type: functional
# Candida albicans [10] = experiment: Inhibition of biofilm formation of Candida albicans ATCC 90028 up to 20 uM […] by XTT assay; assay type: functional, organism-based
# Candida albicans [11] = experiment: Antifungal activity against Candida albicans ATCC 90028 infected in Galleria mellonella larvae infected with 20 uM compound pre-treated cell suspensions assessed as cocoon formation incubated in dark for 144 hrs at 30 degC and measured every 24 hrs (reference value: 65%); assay type: organism-based
# Candida albicans [12] = experiment: Induction of apoptosis in Candida albicans ATCC 90028 protoplast assessed as viable cells at 20 uM after 48 hrs Annexin V-FITC/propidium iodide staining based flow cytometric analysis (reference value: 96.38 +/- 2.05%); assay type: functional
# CCRF-CEM = experiment: Antiproliferative activity against human CCRF-CEM cells after 72 hrs by MTT assay; assay type: functional, cell-based
# Procedure, shortened: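 EC50 was derived from a repeat 72 h MTT assay in CCRF-CEM or MCF-7 cells. It is the concentration killing 50% of tumour cells compared with control cells incubated without inhibitor in 0.5% DMSO.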
# Candida albicans [13] = experiment: Induction of apoptosis in Candida albicans ATCC 90028 protoplast assessed as late apoptotic cells at 20 uM after 48 hrs Annexin V-FITC/propidium iodide staining based flow cytometric analysis (reference value: 0.3 +/- 0.30%); assay type: functional
# Candida albicans [14] = experiment: Induction of apoptosis in Candida albicans ATCC 90028 protoplast assessed as necrotic cells at 20 uM after 48 hrs Annexin V-FITC/propidium iodide staining based flow cytometric analysis (reference value: 0.33 +/- 0.20%); assay type: functional
# Candida albicans [15] = experiment: Induction of chitinase release in Candida albicans ATCC 90028 assessed as p-nitrophenyl release from N-acetyl-beta-D-glucosaminide at 20 uM by chitinolytic activity assay; assay type: functional, organism-based
# Candida albicans [16] = experiment: Effect on dilpoid nuclei level in Candida albicans ATCC 90028 planktonic forms at 16 ug/ml by ethidium bromide staining based gel electrophoresis and confocal laser scanning microscopy; assay type: functional, organism-based
# Candida albicans [17] = experiment: Antifungal activity against Candida albicans ATCC 90028 infected in Galleria mellonella larvae infected with 20 uM compound pre-treated cell suspensions assessed as melanization incubated in dark for 144 hrs at 30 degC and measured every 24 hrs (reference value: 65%); assay type: functional
# Candida albicans [18] = experiment: Fungicidal activity against Candida albicans ATCC 90028 assessed as log reduction in cell viability at 10 uM in RPMI medium in absence of sorbitol; assay type: functional
# Candida albicans [19] = experiment: Fungicidal activity against Candida albicans ATCC 90028 assessed as reduction in cell viability in RPMI medium in absence of sorbitol; assay type: functional
# Candida albicans [20] = experiment: Inhibition of biofilm formation of Candida albicans ATCC 90028 up to 248 uM […] by XTT assay; assay type: functional, organism-based
# Candida albicans [21] = experiment: Disruption of cell wall in Candida albicans SC5314 assessed as decrease in chitin level by measuring chitin mean staining index at 248 uM after 18 hrs by calcofluor white staining-based flow cytometric analysis (reference value: 496 +/- 51); assay type: functional
# Candida albicans [22] = experiment: Antifungal activity against Candida albicans ATCC 90028 assessed as reduction in cell viability at 38 uM after 48 hrs in presence of ergosterol by XTT assay; assay type: functional
# Candida albicans [23] = experiment: Induction of exochitinase release in Candida albicans ATCC 90028 assessed as p-nitrophenyl release from chitobioside substrate C at 248 uM by chitinolytic activity assay; assay type: functional, organism-based
# Candida albicans [24] = experiment: Induction of endochitinase release in Candida albicans ATCC 90028 assessed as p-nitrophenyl release from triacetylochitotriose substrate A at 248 uM by chitinolytic activity assay; assay type: functional, organism-based
# Candida albicans [25] = experiment: as §2, with “31” for “20”, “larval hemocytes incubated” for “fungal cell nodules”; assay type: functional, organism-based
# [26] = In-vitro chitinolytic activity of the compound assessed as p-nitrophenyl release from N-acetyl-beta-D-glucosaminide at 248 uM by chitinolytic activity assay; assay type: functional
# Candida albicans [27] = experiment: Effect on dilpoid nuclei level in Candida albicans ATCC 90028 planktonic forms at 0.03 ug/ml by ethidium bromide staining based gel electrophoresis and confocal laser scanning microscopy; assay type: functional, organism-based
# Candida albicans [28] = experiment: as §2, with “31” for “20”; assay type: functional, organism-based
# Candida albicans [29] = experiment: Induction of apoptosis in Candida albicans ATCC 90028 protoplast assessed as early apoptotic cells at 248 uM after 48 hrs Annexin V-FITC/propidium iodide staining based flow cytometric analysis (reference value: 3.00 +/- 1.65%); assay type: functional
# Candida albicans [30] = experiment: Induction of apoptosis in Candida albicans ATCC 90028 protoplast assessed as necrotic cells at 248 uM after 48 hrs Annexin V-FITC/propidium iodide staining based flow cytometric analysis (reference value: 0.33 +/- 0.20%); assay type: functional
# Candida albicans [31] = experiment: Inhibition of biofilm formation of Candida albicans ATCC 90028 at 248 uM […] by XTT assay; assay type: functional
smiles,measurement,setting,value
CC(Cn1cnc2c1c(=O)n(C)c(=O)n2C)OCc1cn(CCCn2nc3c(Br)c(Br)c(Br)c(Br)c3n2)nn1 (configuration not stated),fold change (FC),Candida albicans [1],2
same,Activity,Candida albicans [2],inactive
same,Activity,Candida albicans [3],Active
same,MFC,Candida albicans [4],10 µM
same,Activity,Candida albicans [5],Active
same,Activity,Candida albicans [6],inactive
same,log(activity),Candida albicans [7],6.74
same,Activity,Candida albicans [8],Active
same,Activity,Candida albicans [9],2.87%
same,inhibition,Candida albicans [10],inactive
same,Activity,Candida albicans [11],98%
same,Activity,Candida albicans [12],2.87%
same,EC50,CCRF-CEM,6.5 µM
same,Activity,Candida albicans [13],0.22%
same,Activity,Candida albicans [14],93.94%
same,Activity,Candida albicans [15],inactive
same,Activity,Candida albicans [16],inactive
same,Activity,Candida albicans [17],80%
same,log(activity),Candida albicans [18],6.81
same,MFC,Candida albicans [19],5 µM
CC(CN1c2ccccc2Sc2ccccc21)OC(=O)OC(C)Cn1cnc2c1c(=O)n(C)c(=O)n2C (configuration not stated),inhibition,Candida albicans [20],inactive
same,Activity_index,Candida albicans [21],550
same,Activity,Candida albicans [22],92%
same,Activity,Candida albicans [23],inactive
same,Activity,Candida albicans [24],inactive
same,Activity,Candida albicans [25],Active
same,Activity,[26],0.01 to 0.03 µmol/min
same,Activity,Candida albicans [27],inactive
same,Activity,Candida albicans [28],Active
same,Activity,Candida albicans [29],1.2%
same,Activity,Candida albicans [30],95.9%
same,inhibition at 248 µM,Candida albicans [31],61%
